Laboratory results published in ChEMBL document CHEMBL1122169, “Inhibition of rat hepatic microsomal aminopyrine N-demethylase activity by benzimidazole derivatives. Quantitative structure-activity relationships” (J Med Chem, 1982).

Tests used:
[1] = Partition coefficient (logP); format: physicochemical; details: octanol/water
[2] = target: T1, Cytochrome P450 2B1 (Rattus norvegicus, UniProt P00176); assay: Inhibitory potency to aminopyrine N-demethylase activity (P450) in hepatic microsomes from phenobarbitone-induced rats.; format: ADME, Liver; details: read-out: pI50 (converted)
T1 sequence (P00176 whole entry): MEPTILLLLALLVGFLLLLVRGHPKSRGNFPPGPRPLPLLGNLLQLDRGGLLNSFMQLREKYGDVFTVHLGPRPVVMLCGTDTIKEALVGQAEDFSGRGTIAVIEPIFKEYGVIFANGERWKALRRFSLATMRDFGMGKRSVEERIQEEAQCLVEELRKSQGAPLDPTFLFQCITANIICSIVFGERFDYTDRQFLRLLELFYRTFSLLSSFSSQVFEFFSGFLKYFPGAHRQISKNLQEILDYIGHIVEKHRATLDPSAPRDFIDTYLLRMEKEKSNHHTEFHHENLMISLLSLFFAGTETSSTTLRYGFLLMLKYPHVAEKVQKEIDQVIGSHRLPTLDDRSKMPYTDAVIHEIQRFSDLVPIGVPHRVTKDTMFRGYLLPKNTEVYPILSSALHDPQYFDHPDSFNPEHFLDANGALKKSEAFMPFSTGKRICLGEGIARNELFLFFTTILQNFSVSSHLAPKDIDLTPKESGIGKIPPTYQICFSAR
Outline: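 Microsomes (105000g pellet) from livers of male Wistar rats (100–150 g) given phenobarbitone ip on consecutive days. A 3.0 mL mix in 0.1 M K phosphate, pH 7.4, held aminopyrine 1.61 μmol, NADPH-generating system, semicarbazide and 5.6 mg protein, run 15 min. Formaldehyde was read by Nash/Hantzsch. Inhibitor went in DMSO or 0.07 M HCl, with solvent in controls. I50 came from seven concentrations.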

Row | logP [1] | IC50 [2] [µM] | SMILES
1 | 3.4 | 25.7 | Cc1ccc(OCc2nc3ccccc3[nH]2)cc1C
2 | 2.93 | – | CCCCc1nc2ccccc2[nH]1
3 | 4.06 | 30.2 | c1ccc2c(c1)c1c(c3ccccc32)=NCN=1
4 | 2.72 | 53.7 | c1ccc2c3c(ccc2c1)=NCN=3
5 | 4.79 | 18.2 | c1ccc2cc(Cc3nc4ccccc4[nH]3)ccc2c1
6 | 1.88 | 67.6 | CCOc1ccc2[nH]cnc2c1
7 | 2.41 | – | CC(C)c1nc2ccccc2[nH]1
8 | 0.61 | – | CC(=O)Nc1ccc2nc(C)[nH]c2c1
9 | 3.16 | 25.1 | c1ccc(OCCc2nc3ccccc3[nH]2)cc1
10 | 2.68 | 26.9 | O=C(Nc1cc(Cl)cc2nc[nH]c12)c1ccccc1
11 | 3.12 | 44.7 | Cc1ccc(OCc2nc3ccccc3[nH]2)cc1
12 | 3.96 | 38.9 | c1ccc(CCc2nc3ccccc3[nH]2)cc1
13 | 3.93 | 32.4 | CCCCCCc1nc2ccccc2[nH]1
14 | 1.93 | 56.2 | CCOc1ccc2[nH]c(C)nc2c1
15 | 3.77 | 21.9 | Brc1ccc(OCc2nc3ccccc3[nH]2)cc1
16 | 3.01 | – | O=[N+]([O-])c1cc(Cl)cc2[nH]cnc12
17 | 2.39 | – | FC(F)(F)c1nc2ccccc2[nH]1
18 | 2.86 | – | CC(C)(C)c1nc2ccccc2[nH]1
19 | 1.89 | – | Cc1ccc2[nH]cnc2c1
20 | 4.46 | 19.1 | c1ccc(CCCc2nc3ccccc3[nH]2)cc1
21 | 1.94 | – | Cc1ccc2nc(C)[nH]c2c1
22 | 1.27 | – | CC(=O)Nc1cc(Cl)cc2[nH]c(C)nc12
23 | 3.9 | 55 | CCCCc1nc2cc(C)c(C)cc2[nH]1
24 | 2.03 | – | Fc1ccc2[nH]cnc2c1
25 | 3.17 | 81.3 | Clc1cc2nc[nH]c2cc1Cl

Row | logP [1] | IC50 [2] [µM] | SMILES
26 | 4.42 | 11 | Brc1cccc(Br)c1OCc1nc2ccccc2[nH]1
27 | 4.8 | 25.1 | c1ccc2c(Cc3nc4ccccc4[nH]3)cccc2c1
28 | 3.14 | 28.8 | Cc1cccc(OCc2nc3ccccc3[nH]2)c1
29 | 7.43 | 22.9 | CCCCCCCCCCCCCc1nc2ccccc2[nH]1
30 | 3.31 | 100 | Cc1nc2cc(Cl)cc(Cl)c2[nH]1
31 | 1.43 | – | Cc1nc2ccccc2[nH]1
32 | 2.43 | 20 | O=C(c1ccccc1)c1ccc2[nH]cnc2c1
33 | 4.96 | 15.1 | c1ccc(CCCCc2nc3ccccc3[nH]2)cc1
34 | 2.38 | 64.6 | c1ccc(-c2nc3ccccc3[nH]2)nc1
35 | 1.7 | – | c1cncc(-c2nc3ccccc3[nH]2)c1
36 | 3.39 | 91.2 | c1ccc2[nH]c(C3CCCCC3)nc2c1
37 | 3.5 | 25.7 | Cc1cc(C)cc(OCc2nc3ccccc3[nH]2)c1
38 | 2.44 | – | CCc1nc2ccc(C)cc2[nH]1
39 | 2.02 | – | c1ccc2[nH]c(C3CC3)nc2c1
40 | 3.22 | 81.3 | Cc1nc2cc(Cl)c(Cl)cc2[nH]1
41 | 4.93 | 28.8 | CCCCCCCCc1nc2ccccc2[nH]1
42 | 2.36 | – | Cc1nc2c(C)c(C)ccc2[nH]1
43 | 2.38 | – | Clc1ccc2[nH]cnc2c1
44 | 2.61 | – | CCCCCc1nc2cc(NC(C)=O)ccc2[nH]1
45 | 2.01 | – | O=[N+]([O-])c1cccc2[nH]cnc12
46 | 3.51 | 12 | Brc1ccccc1OCc1nc2ccccc2[nH]1
47 | 3.33 | 26.9 | Clc1ccccc1OCc1nc2ccccc2[nH]1
48 | 6.43 | – | CCCCCCCCCCCc1nc2ccccc2[nH]1
49 | 4.43 | 30.2 | Cc1cc(OCc2nc3ccccc3[nH]2)cc(C)c1Cl
50 | 2.87 | 55 | c1ccc(-c2nc3ccccc3[nH]2)cc1

Row | logP [1] | IC50 [2] [µM] | SMILES
51 | 2.43 | – | Cc1nc2cc(Cl)ccc2[nH]1
52 | 2.4 | – | Cc1nc2cc(C)c(C)cc2[nH]1
53 | 4.52 | 11 | Brc1ccc(OCc2nc3ccccc3[nH]2)c(Br)c1
54 | 1.69 | – | Cc1nc2ccc([N+](=O)[O-])cc2[nH]1
55 | 4.26 | 28.2 | Clc1cccc(OCc2nc3ccccc3[nH]2)c1Cl
56 | 2.9 | – | CCc1nc2cc(C)c(C)cc2[nH]1
57 | 3.46 | 91.2 | c1ccc(Cc2nc3ccccc3[nH]2)cc1 [BENDAZOL]
58 | 3.26 | 53.7 | Clc1cc(Cl)c2[nH]cnc2c1
59 | 4.94 | 41.7 | CCCCCCCc1nc2cc(C)ccc2[nH]1
60 | 4.43 | – | CCCCCCCc1nc2ccccc2[nH]1
61 | 3.19 | – | Cc1nc2cc(NC(=O)c3ccccc3)ccc2[nH]1
62 | 1.47 | – | OC(c1ccccc1)c1nc2ccccc2[nH]1 (stereo not given)
63 | 2.11 | – | CCCCC(=O)Nc1ccc2nc(C)[nH]c2c1
64 | 2.43 | – | CCCc1nc2ccccc2[nH]1
65 | 3.06 | 100 | Cc1nc2c([N+](=O)[O-])cc(Cl)cc2[nH]1
66 | 3.4 | – | CCCc1nc2cc(C)c(C)cc2[nH]1
67 | 5.4 | 44.7 | CCCCCCCc1nc2cc(C)c(C)cc2[nH]1
68 | 3.59 | 25.1 | Clc1ccc(OCc2nc3ccccc3[nH]2)cc1
69 | 2.66 | 69.2 | c1ccc(OCc2nc3ccccc3[nH]2)cc1
70 | 1.93 | – | CCc1nc2ccccc2[nH]1
71 | 1.86 | – | Cc1cccc2[nH]cnc12
72 | -0.06 | – | NCc1nc2ccccc2[nH]1
73 | 2.91 | – | CC(C)Cc1nc2ccccc2[nH]1
74 | 3.43 | – | CCCCCc1nc2ccccc2[nH]1
75 | 3.59 | 67.6 | CCc1ccc(OCc2nc3ccccc3[nH]2)cc1

Row | SMILES | logP [1] | IC50 [2] [µM]
76 | O=[N+]([O-])c1ccc2[nH]cnc2c1 | 1.64 | –
77 | ClCc1nc2ccccc2[nH]1 | 1.15 | –
78 | c1ccc2[nH]cnc2c1 [BENZIMIDAZOLE] | 1.38 | –
79 | Clc1ccc(Cc2nc3ccccc3[nH]2)c(Cl)c1 | 5.32 | 15.1
80 | Cc1cccc(Cc2nc3ccccc3[nH]2)c1C | 5.23 | 53.7
81 | Clc1cccc(Cc2nc3ccccc3[nH]2)c1 | 4.44 | 22.9
